Measured values pooled from the literature.
Protocols differ between the studies behind these lines.
MME: Neprilysin (MME, Homo sapiens, UniProt P08473)
LATS2: Serine/threonine-protein kinase LATS2 (LATS2, Homo sapiens, UniProt Q9NRM7)

SMILES	target	read-out	mode	method	tested at	measurement	result
C[C@H](C(=O)N[C@H]1COc2ccccc2[C@@H]1S(C)(=O)=O)c1ccc(F)cc1	MME	enzyme activity	inhibitor		10 µM	inhibition	-1%
COc1cc(Nc2ncc(F)c(Nc3ccc4c(n3)NC(=O)C(C)(C)O4)n2)cc(OC)c1OC	LATS2	binding		competition with immobilised ligand	10 µM	inhibition	100%
Nc1ncc(-c2nc(N3CCOCC3)nc(N3CCOCC3)n2)c(C(F)F)n1	Citron Rho-interacting kinase (CIT, Homo sapiens, UniProt O14578)	binding		competition with immobilised ligand	10 µM	remaining binding	91%
c1ccc(C(NCCNC(c2ccccc2)c2ccccc2)c2ccccc2)cc1	MME	enzyme activity	inhibitor		10 µM	inhibition	8%
C#Cc1n[nH]c2c(-c3cn([C@@H](C)c4ccccn4)c(=O)[nH]c3=O)cc(F)cc12	Tyrosine-protein kinase JAK2 (JAK2, Homo sapiens, UniProt O60674)	enzyme activity	inhibitor		0.1 µM	inhibition	-1%
Cc1sc2c(c1C)C(c1ccc(Cl)cc1)=N[C@@H](CC(=O)OC(C)(C)C)c1nnc(C)n1-2	Stimulator of interferon genes protein (STING1, Homo sapiens, UniProt Q86WV6, H232R)	thermal stability		DSF	200 µM	ΔTm	-1.58 °C
Cc1nn(C)cc1-c1nc2c(N3CCN(Cc4ccc(Cl)cc4)CC3)c(Cl)cnc2[nH]1	LATS2	binding		competition with immobilised ligand	1 µM	remaining binding	77%
COc1ncccc1-c1cnn2ccc(N3CCN(C(=O)OC(C)C)CC3)nc12	Phosphatidylinositol 5-phosphate 4-kinase type-2 gamma (PIP4K2C, Homo sapiens, UniProt Q8TBX8)	binding		competition with immobilised ligand	1 µM	remaining binding	9.5%
CCN(CC)CCCC[C@H](NC(=O)[C@H](CC(C)C)NC(=O)[C@H](C)NC(=O)[C@H](Cc1ccccc1)NC(=O)c1ccc(C(C)(C)C)cc1)C(=O)N[C@@H](CO)C(=O)OC	Histone-lysine N-methyltransferase ASH1L (ASH1L, Homo sapiens, UniProt Q9NR48)	thermal stability		DSF	25 µM	ΔTm	-0.39 °C
Cc1ncc(C)n2nc(/C=C/c3nc(N4CCCC4)cc(N4CCOCC4)n3)nc12	Nitric oxide synthase, inducible (Nos2, Mus musculus, UniProt P29477)	enzyme activity	inhibitor		10 µM	inhibition	10%
